Measurements published in ChEMBL document CHEMBL3525967, “In vitro glucuronidation of the antibacterial triclocarban and its oxidative metabolites” (Drug Metab Dispos, 2012).

Experiments:
[1] = (§1) Drug metabolism in human liver microsomes after 30 mins by LC-ESI-MS analysis; format: ADME; conditions: liver microsomes
How it was run: (§2)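 2'-OH-TCC at 0.2, 0.5, 1, 2, 3, 5, 10 and 50 µM incubated with liver microsomes (alamethicin, MgCl2, saccharolactone, UDPGA; 37 °C), sampled at 5, 10, 15 and 30 min. Samples ≥5 µM diluted 1:9 in ACN; LC-ESI-MS. KM and vmax fitted from rate vs concentration; intrinsic clearance derived from these; mean and SD of three.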

[2] = test system: Liver microsome; test: as §1; format: ADME; conditions: microsomes, 0.5 h; how it was run: as §2
[3] = Drug metabolism in human intestine microsomes assessed as N'-glucuronide-triclocarban formation incubated for 5 mins prior to UDPGA addition measured after 5 to 30 mins by LC-UV analysis; format: ADME
How it was run: (§3)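 Microsomes or UGT Supersomes (5 µg protein) were held 15 min on ice with alamethicin in 100 mM potassium phosphate pH 7.4. TCC was added at 10 µM (2% DMSO) with 10 mM MgCl2 and 10 mM saccharolactone, pre-warmed 5 min at 37 °C, then started with UDPGA. Samples at 5, 10, 15 and 30 min were quenched in ACN. Product was read by LC-UV at 265 nm; rate came from regression over time, three incubations.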

[4] = Drug metabolism in human kidney microsomes assessed as N-glucuronide-triclocarban formation incubated for 5 mins prior to UDPGA addition measured after 30 mins by LC-UV-ESI-MS/MS analysis; format: ADME; conditions: 0.5 h
How it was run: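 Pooled human kidney or liver microsomes (liver: 25 mixed-gender donors), 5 µg protein, in 200 µL 100 mM potassium phosphate pH 7.4. Alamethicin pre-treated on ice 15 min. Final 10 µM TCC (2% DMSO), with 10 mM MgCl2 and 10 mM saccharolactone, preincubated 5 min at 37 °C. Started with UDPGA (20 mM stock). Sampled at 5, 10, 15 and 30 min into ACN containing 1 µM DCC internal standard.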

[5] = Drug metabolism in B6C3F1 mouse liver microsomes assessed as N'-glucuronide-triclocarban formation incubated for 5 mins prior to UDPGA addition measured after 30 mins by LC-UV-ESI-MS/MS analysis; format: ADME; conditions: 0.5 h
How it was run: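 TCC was incubated at 10 µM (2% DMSO) in 100 mM phosphate pH 7.4 with alamethicin-treated microsomes or Supersomes, 10 mM MgCl2 and 10 mM saccharolactone. After 5 min pre-incubation at 37 °C, UDPGA was added to start the reaction. Protein was raised up to 2 mg/mL. Samples were quenched in ACN with 1 µM DCC internal standard, centrifuged, and N-glucuronides detected by LC-ESI-MS/MS in SRM mode.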

[6] = Drug metabolism in human intestinal microsomes assessed as N-glucuronide-triclocarban formation incubated for 5 mins prior to UDPGA addition measured after 5 to 30 mins by LC-UV analysis; format: ADME, Intestine, Microsome; how it was run: as §3
[7] = target: T1, UDP-glucuronosyltransferase 1A9 (Homo sapiens, UniProt O60656); test: Drug metabolism assessed as human UGT1A9-mediated N'-glucuronide-triclocarban formation expressed in baculovirus infected insect sf9 cells incubated for 5 mins prior to UDPGA addition measured after 5 to 30 mins by LC-UV analysis; format: ADME; how it was run: as §3
T1 sequence (O60656 whole entry): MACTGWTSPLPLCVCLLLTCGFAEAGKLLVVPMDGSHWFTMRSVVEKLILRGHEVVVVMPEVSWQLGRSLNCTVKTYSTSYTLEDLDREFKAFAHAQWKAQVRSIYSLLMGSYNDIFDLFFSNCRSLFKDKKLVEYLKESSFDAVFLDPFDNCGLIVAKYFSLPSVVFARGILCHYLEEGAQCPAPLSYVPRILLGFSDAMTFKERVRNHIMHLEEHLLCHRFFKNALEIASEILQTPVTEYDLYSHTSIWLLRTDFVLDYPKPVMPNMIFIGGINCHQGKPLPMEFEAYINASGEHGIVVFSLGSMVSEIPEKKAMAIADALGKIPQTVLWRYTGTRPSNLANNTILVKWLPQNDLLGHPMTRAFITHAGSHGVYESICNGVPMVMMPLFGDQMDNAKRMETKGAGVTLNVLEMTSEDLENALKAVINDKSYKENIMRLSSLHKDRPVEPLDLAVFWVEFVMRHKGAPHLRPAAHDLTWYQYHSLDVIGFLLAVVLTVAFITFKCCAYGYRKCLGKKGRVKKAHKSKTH

[8] = target: T2, UDP-glucuronosyltransferase 1A1 (Homo sapiens, UniProt P22309); test: Drug metabolism assessed as human UGT1A1-mediated N-glucuronide-triclocarban formation expressed in baculovirus infected insect sf9 cells incubated for 5 mins prior to UDPGA addition measured after 5 to 30 mins by LC-UV analysis; format: ADME; how it was run: as §3
T2 sequence (P22309 whole entry): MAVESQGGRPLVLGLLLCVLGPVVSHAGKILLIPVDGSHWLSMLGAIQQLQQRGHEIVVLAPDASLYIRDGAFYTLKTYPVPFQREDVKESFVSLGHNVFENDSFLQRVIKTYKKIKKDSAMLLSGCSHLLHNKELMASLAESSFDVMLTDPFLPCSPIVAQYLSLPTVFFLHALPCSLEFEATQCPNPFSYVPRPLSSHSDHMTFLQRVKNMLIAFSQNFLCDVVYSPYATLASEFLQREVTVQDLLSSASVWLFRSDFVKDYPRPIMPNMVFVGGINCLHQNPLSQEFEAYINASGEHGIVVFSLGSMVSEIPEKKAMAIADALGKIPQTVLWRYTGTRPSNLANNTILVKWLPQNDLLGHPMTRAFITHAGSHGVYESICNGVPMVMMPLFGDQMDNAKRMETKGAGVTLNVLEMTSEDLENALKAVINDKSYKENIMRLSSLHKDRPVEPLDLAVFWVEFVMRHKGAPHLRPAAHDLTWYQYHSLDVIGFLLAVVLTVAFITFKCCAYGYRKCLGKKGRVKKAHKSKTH

[9] = target: T3, UDP-glucuronosyltransferase 1A4 (Homo sapiens, UniProt P22310); test: Drug metabolism assessed as human UGT1A4-mediated N'-glucuronide-triclocarban formation expressed in baculovirus infected insect sf9 cells incubated for 5 mins prior to UDPGA addition measured after 5 to 30 mins by LC-UV analysis; format: ADME; how it was run: as §3
T3 sequence (P22310 whole entry): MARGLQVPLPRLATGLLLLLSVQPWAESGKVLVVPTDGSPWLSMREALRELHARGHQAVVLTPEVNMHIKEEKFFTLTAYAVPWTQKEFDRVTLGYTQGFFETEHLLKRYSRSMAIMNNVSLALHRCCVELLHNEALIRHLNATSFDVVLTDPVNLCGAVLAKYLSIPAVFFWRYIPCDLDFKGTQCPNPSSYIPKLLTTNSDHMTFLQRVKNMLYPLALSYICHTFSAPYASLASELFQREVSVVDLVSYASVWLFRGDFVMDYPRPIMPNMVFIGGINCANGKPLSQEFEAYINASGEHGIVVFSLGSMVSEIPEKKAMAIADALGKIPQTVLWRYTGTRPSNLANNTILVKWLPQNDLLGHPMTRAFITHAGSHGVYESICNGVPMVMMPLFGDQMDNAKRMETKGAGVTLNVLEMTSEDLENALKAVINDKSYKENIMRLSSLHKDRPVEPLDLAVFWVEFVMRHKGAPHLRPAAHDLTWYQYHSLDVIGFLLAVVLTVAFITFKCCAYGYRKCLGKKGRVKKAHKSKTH

| Structure (SMILES) | Km at 0.5 h [1] [µM] | Vmax [2] [nmol/min/mg] | Drug metabolism [3] | Drug metabolism [4] | Drug metabolism [5] | Drug metabolism [6] | Drug metabolism [7] | Drug metabolism [8] | Drug metabolism [9] |
| --- | --- | --- | --- | --- | --- | --- | --- | --- | --- |
| O=C(Nc1ccc(Cl)c(Cl)c1)Nc1ccc(Cl)cc1O | 3.08 | 5.37 | – | – | – | – | – | – | – |
| O=C(Nc1ccc(Cl)cc1)Nc1ccc(Cl)c(Cl)c1 [TRICLOCARBAN] | – | – | metabolite_not_detected | metabolite_detected | metabolite_detected | metabolite_not_detected | metabolite_not_detected | metabolite_not_detected | metabolite_not_detected |
